ChEMBL document CHEMBL1151190, “Acetylated flavonoid glycosides potentiating NGF action from Scoparia dulcis” (2004)
The source made the active and inactive calls. No cut-off for these calls is given here.

Tests used:
[1] = test system: PC-12; assay: Induction of neurite growth in rat PC12D cells at 30 umol after 48 hrs; assay type: functional, cell-based
Outline: (§1)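 No NGF was added. PC12D cells were detached with EGTA/PBS and plated on poly-L-lysine. After 24 h they went into medium with 1% fetal calf serum and 2% horse serum plus compound (DMSO stocks 50 mmol). Cells were fixed after 48 h in 2% glutaraldehyde. The percentage with processes ≥ cell-body diameter was scored by phase-contrast microscopy: 3 fields/well, 6 wells/sample.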

[2] = test system: PC-12; assay: Induction of neurite growth in rat PC12D cells at 100 umol after 48 hrs; assay type: functional, cell-based; outline: as §1
[3] = test system: PC-12; assay: Induction of neurite growth in rat PC12D cells at 10 umol after 48 hrs; assay type: functional, cell-based; outline: as §1
[4] = test system: PC-12; assay: Increase of nerve growth factor-stimulated neurite growth in rat PC12D cells at 100 umol after 48 hrs; assay type: functional
Outline: (§2)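 PC12D cells detached with 1 mmol EGTA in PBS for 30 min, seeded at 2 × 10^4 cells/well on poly-L-lysine. After 24 h, switched to medium with 1% fetal calf serum, 2% horse serum, NGF 2 ng/mL plus compound at 10, 30 or 100 µmol (DMSO stocks 50 mmol). Fixed after 48 h with 2% glutaraldehyde, 37 °C, 1 h.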

[5] = test system: PC-12; assay: Increase of nerve growth factor-stimulated neurite growth in rat PC12D cells at 10 to 100 umol after 48 hrs; assay type: functional, cell-based; outline: as §2

SMILES	Activity [1]	Activity [2]	Activity [3]	Activity [4] [%]	Activity [5]
CC(=O)O[C@@H]1[C@@H](O)[C@H](C)O[C@@H](OC[C@H]2O[C@@H](Oc3cc(O)c4c(=O)cc(-c5ccc(O)cc5)oc4c3)[C@H](O)[C@@H](O)[C@@H]2O)[C@@H]1O	inactive	inactive	inactive	16.1	
CC(=O)O[C@@H]1[C@@H](O)[C@H](C)O[C@@H](OC[C@H]2O[C@@H](Oc3cc(O)c4c(=O)cc(-c5ccc(O)cc5)oc4c3)[C@H](O)[C@@H](O)[C@@H]2O)[C@@H]1OC(C)=O	inactive	inactive	inactive	14.9	
CC(=O)O[C@@H]1[C@@H](O)[C@H](C)O[C@@H](OC[C@H]2O[C@@H](Oc3cc4oc(-c5ccc(O)cc5)cc(=O)c4c(O)c3O)[C@H](O)[C@@H](O)[C@@H]2O)[C@@H]1OC(C)=O					inactive
C=CCc1ccc(O[C@@H]2O[C@H](CO)[C@@H](O)[C@H](O)[C@H]2O)c(OC)c1					inactive
